# According to ChEMBL document CHEMBL4411315, “Discovery of Novel Dual Histone Deacetylase and Mammalian Target of Rapamycin Target Inhibitors as a Promising Strategy for Cancer Therapy” (J Med Chem, 2019):
# How the values were obtained:
# MM1.S [1] = assay: Antiproliferative activity against human MM1S cells after 72 hrs by MTT assay; format: functional, cell-based
# MV4-11 [2] = assay: Cell cycle arrest in human MV4-11 cells assessed as accumulation at G2/M phase at 5 nM after 24 hrs by propidium iodide/RNase staining-based FACS analysis (reference value: 18.79%); format: functional
# MM1.S [3] = assay: Induction of apoptosis in human MM1S cells assessed as early apoptotic cells at 320 nM after 48 hrs by Annexin V-FITC/propidium iodide staining-based flow cytometric analysis (reference value: 0.38%); format: functional
# MV4-11 [4] = assay: Induction of apoptosis in human MV4-11 cells assessed as late apoptotic cells at 20 nM after 48 hrs by Annexin V-FITC/propidium iodide staining-based flow cytometric analysis (reference value: 5.03%); format: functional
# MM1.S [5] = assay: Induction of apoptosis in human MM1S cells assessed as necrotic cells at 10 nM after 48 hrs by Annexin V-FITC/propidium iodide staining-based flow cytometric analysis (reference value: 0.32%); format: functional
# MM1.S [6] = assay: Induction of apoptosis in human MM1S cells assessed as late apoptotic cells at 160 nM after 48 hrs by Annexin V-FITC/propidium iodide staining-based flow cytometric analysis (reference value: 0.42%); format: functional
# [7] = Toxicity against NOD/SCID mouse xenografted with human MV4-11 cells assessed as effect on body weight at 10 mg/kg, iv administered every 2 days for 6 days; format: organism-based; conditions: in vivo
# Summary of the method: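 MV4-11 cells (10^7 in 100 μL serum-free IMDM) were injected s.c. into the right flank of female NOD/SCID mice aged 5-6 weeks. Groups of 6 were randomised at 100-200 mm3. Dosing was i.v. every 2 days in physiological saline containing 2.5% DMSO and 10% cyclodextrin, pH 9. Tumours were measured by caliper every 2 days. Survivors were counted.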
# [8] = Toxicity against NOD/SCID mouse xenografted with human MM1S cells assessed as effect on body weight at 10 mg/kg, iv administered every 2 days for 5 days; format: organism-based; conditions: in vivo
# Summary of the method: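 Female NOD/SCID mice, 5-6 weeks old, received 10^7 MM1S cells in 100 μL serum-free RPMI 1640 s.c. into the right flank. At 100-200 mm3 tumours they were randomised, 6 mice per group. Tumours were measured by caliper every 2 days. At the end, tumours were excised and weighed. Survivors are reported per group.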
# MM1.S [9] = assay: Induction of apoptosis in human MM1S cells assessed as necrotic cells at 40 nM after 48 hrs by Annexin V-FITC/propidium iodide staining-based flow cytometric analysis (reference value: 0.32%); format: functional
# MM1.S [10] = assay: Induction of apoptosis in human MM1S cells assessed as viable cells at 80 nM after 48 hrs by Annexin V-FITC/propidium iodide staining-based flow cytometric analysis (reference value: 98.9%); format: functional; conditions: read-out: Activity
# MV4-11 [11] = assay: Induction of apoptosis in human MV4-11 cells assessed as viable cells at 40 nM after 48 hrs by Annexin V-FITC/propidium iodide staining-based flow cytometric analysis (reference value: 84.1%); format: functional; conditions: MV4-11, 48 h, read-out: Activity
# MV4-11 [12] = assay: Cell cycle arrest in human MV4-11 cells assessed as accumulation at G2/M phase at 1.25 nM after 24 hrs by propidium iodide/RNase staining-based FACS analysis (reference value: 18.79%); format: functional
# MM1.S [13] = assay: Induction of apoptosis in human MM1S cells assessed as necrotic cells at 160 nM after 48 hrs by Annexin V-FITC/propidium iodide staining-based flow cytometric analysis (reference value: 0.32%); format: functional
# MV4-11 [14] = assay: Induction of apoptosis in human MV4-11 cells assessed as early apoptotic cells at 40 nM after 48 hrs by Annexin V-FITC/propidium iodide staining-based flow cytometric analysis (reference value: 10.7%); format: functional
# MV4-11 [15] = assay: Induction of apoptosis in human MV4-11 cells assessed as viable cells at 20 nM after 48 hrs by Annexin V-FITC/propidium iodide staining-based flow cytometric analysis (reference value: 84.1%); format: functional; conditions: MV4-11, 48 h, read-out: Activity
# MM1.S [16] = assay: Induction of apoptosis in human MM1S cells assessed as late apoptotic cells at 10 nM after 48 hrs by Annexin V-FITC/propidium iodide staining-based flow cytometric analysis (reference value: 0.42%); format: functional
# MM1.S [17] = assay: Induction of apoptosis in human MM1S cells assessed as viable cells at 320 nM after 48 hrs by Annexin V-FITC/propidium iodide staining-based flow cytometric analysis (reference value: 98.9%); format: functional; conditions: read-out: Activity
# MV4-11 [18] = assay: Cell cycle arrest in human MV4-11 cells assessed as accumulation at S phase at 5 nM after 24 hrs by propidium iodide/RNase staining-based FACS analysis (reference value: 36.42%); format: functional
# Histone deacetylase 11 = Histone deacetylase 11 (Homo sapiens, UniProt Q96DB2); assay: Inhibition of recombinant full length N-terminal GST-tagged human HDAC11 expressed in baculovirus expression system using Ac-peptide-AMC as substrate preincubated for 15 mins followed by substrate addition and measured after 1 hr by fluorescence assay
# HCT-116 = assay: Antiproliferative activity against human HCT116 cells after 72 hrs by MTT assay; format: functional, cell-based; conditions: HCT-116, 72 h
# MV4-11 [19] = assay: Cell cycle arrest in human MV4-11 cells assessed as accumulation at G0/G1 phase at 5 nM after 24 hrs by propidium iodide/RNase staining-based FACS analysis (reference value: 44.79%); format: functional
# [20] = target: Polyamine deacetylase HDAC10 (Homo sapiens, UniProt Q969S8); assay: Inhibition of recombinant full length N-terminal FLAG-tagged human HDAC10 expressed in baculovirus infected sf9 cells using Ac-peptide-AMC as substrate preincubated for 15 mins followed by substrate addition and measured after 1 hr by fluorescence assay
# MM1.S [21] = assay: Cell cycle arrest in human MM1S cells assessed as accumulation at G2/M phase at 10 nM after 24 hrs by propidium iodide/RNase staining-based FACS analysis (reference value: 26.29%); format: functional
# [22] = target: PI3-kinase p110-alpha/p85-alpha (Homo sapiens) (UniProt P27986+P42336); assay: Inhibition of recombinant human full length N-terminal His-tagged/untagged p110alpha/p85alpha expressed in baculovirus expression system at 1000 nM using PIP2 as substrate after 1 hr by Kinase-Glo reagent-based assay relative to control
# Summary of the method: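 PI3Kα (p110α/p85α) incubated with PIP2 substrate and ATP in kinase buffer for 1 h at room temperature. Kinase-Glo reagent was then added for 15 min before luminescence read-out. Inhibition rate at 100 or 1000 nM is the mean of at least two experiments.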
# MM1.S [23] = assay: Cell cycle arrest in human MM1S cells assessed as accumulation at G0/G1 phase at 10 nM after 24 hrs by propidium iodide/RNase staining-based FACS analysis (reference value: 49.22%); format: functional
# Histone deacetylase 11, sequence (Q96DB2 whole entry): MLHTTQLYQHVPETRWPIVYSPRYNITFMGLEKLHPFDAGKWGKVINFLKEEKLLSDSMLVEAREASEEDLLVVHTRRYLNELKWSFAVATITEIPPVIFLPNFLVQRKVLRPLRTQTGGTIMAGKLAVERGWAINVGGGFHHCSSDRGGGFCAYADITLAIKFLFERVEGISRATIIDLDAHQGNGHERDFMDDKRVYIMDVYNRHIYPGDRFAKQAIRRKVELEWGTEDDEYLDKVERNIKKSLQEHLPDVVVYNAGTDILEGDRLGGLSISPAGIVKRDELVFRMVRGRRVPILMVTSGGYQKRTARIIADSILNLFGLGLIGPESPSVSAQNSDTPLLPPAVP
# Polyamine deacetylase HDAC10, sequence (Q969S8 whole entry): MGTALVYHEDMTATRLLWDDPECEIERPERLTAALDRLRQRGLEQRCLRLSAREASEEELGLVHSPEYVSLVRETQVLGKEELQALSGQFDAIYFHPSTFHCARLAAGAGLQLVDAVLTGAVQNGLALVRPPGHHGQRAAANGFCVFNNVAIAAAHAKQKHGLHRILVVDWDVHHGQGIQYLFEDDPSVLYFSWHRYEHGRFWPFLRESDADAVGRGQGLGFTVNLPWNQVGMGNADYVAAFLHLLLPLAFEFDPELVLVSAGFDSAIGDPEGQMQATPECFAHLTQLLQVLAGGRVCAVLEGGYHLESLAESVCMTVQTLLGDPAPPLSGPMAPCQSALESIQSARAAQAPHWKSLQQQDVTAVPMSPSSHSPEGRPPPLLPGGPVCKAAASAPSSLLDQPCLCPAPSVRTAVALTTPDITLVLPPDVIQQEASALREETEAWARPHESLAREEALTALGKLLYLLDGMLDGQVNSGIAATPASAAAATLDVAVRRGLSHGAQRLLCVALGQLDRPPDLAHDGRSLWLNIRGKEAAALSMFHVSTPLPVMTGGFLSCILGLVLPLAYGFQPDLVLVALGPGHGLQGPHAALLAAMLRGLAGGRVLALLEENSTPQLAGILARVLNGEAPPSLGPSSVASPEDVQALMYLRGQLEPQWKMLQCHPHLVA
compound,measurement,setting,value
C[C@@H]1CN(C(=O)Nc2ccc(-c3nc(N4CCOCC4)c4cnn(CCCCCCC(=O)NO)c4n3)cc2)CCO1,IC50,MM1.S [1],7.3 nM
same,Activity,MV4-11 [2],13.99%
same,Activity,MM1.S [3],32.2%
same,Activity,MV4-11 [4],38.4%
same,Activity,MM1.S [5],0.31%
same,Activity,MM1.S [6],63.3%
same,Activity,[7],Non-Toxic
same,Activity,[8],Non-Toxic
same,Activity,MM1.S [9],2.08%
same,viability at 0.08 µM,MM1.S [10],49.7%
same,viability at 0.04 µM,MV4-11 [11],2.99%
same,Activity,MV4-11 [12],18.99%
same,Activity,MM1.S [13],3.39%
same,Activity,MV4-11 [14],37.4%
same,viability at 0.02 µM,MV4-11 [15],20.6%
same,Activity,MM1.S [16],1.49%
same,viability at 0.32 µM,MM1.S [17],3.68%
same,Activity,MV4-11 [18],21.32%
same,IC50,Histone deacetylase 11,> 1000 nM
same,IC50,HCT-116,17.2 nM
same,Activity,MV4-11 [19],64.69%
same,IC50,[20],0.58 nM
same,Activity,MM1.S [21],20.43%
same,inhibition,[22],57.3%
same,Activity,MM1.S [23],66.96%
